Published values pooled from the literature.
Converted amounts (≈) assume the structure as drawn.

| Structure (SMILES) | target or system | test | system | setting | measurement | value |
| --- | --- | --- | --- | --- | --- | --- |
| O=c1cc(-c2ccc(O)c(O)c2)oc2cc(O)cc(O)c12 | Helicobacter pylori | microbial growth, broth dilution |  | 1.95 µg/mL | inhibition | 89.3% |
| C[C@H](Nc1ccnc(Nc2cccc(-c3cccnc3)c2)n1)C(=O)O | BJ | cell growth or viability, ATP luminescence |  | 72 h | EC50 | > 9 µM |
| O=C(O)c1ccc(O)cc1 | Helicobacter pylori | microbial growth, broth dilution |  | 62.5 µg/mL | inhibition | 100% |
| CN(C)C/C=C/C(=O)Nc1cc2c(Nc3ccc(F)c(Cl)c3)ncnc2cc1O[C@H]1CCOC1 | KB-C2 | cell growth or viability, ATP luminescence |  | 6 µM, 12 days, 3D culture | viability | 92.7% |
| CC[C@H]1OC(=O)[C@H](C)[C@@H](O[C@H]2C[C@@](C)(OC)[C@@H](O)[C@H](C)O2)[C@H](C)[C@@H](O[C@@H]2O[C@H](C)C[C@H](N(C)C)[C@H]2O)[C@](C)(OC)C[C@@H](C)C(=O)[C@H](C)[C@@H](O)[C@]1(C)O | Helicobacter pylori | microbial growth, broth dilution |  | 0.24 µg/mL | inhibition | 81.3% |
| c1ccc(-c2cccc(Nc3nccc(NC4CCCCC4)n3)c2)cc1 | BJ | cell growth or viability, ATP luminescence |  | 72 h | EC50 | > 5 µM |
| CN(C)[C@@H]1C(O)=C(C(N)=O)C(=O)[C@@]2(O)C(O)=C3C(=O)c4c(O)cccc4[C@@](C)(O)[C@H]3C[C@@H]12 | Salmonella enterica | microbial growth |  | 20 h, pH 5.5 | MIC | 1 µg/mL (≈ 2.25 µM) |
| c1cncc(-c2cccc(Nc3nccc(NC4CCOCC4)n3)c2)c1 | BJ | cell growth or viability, ATP luminescence |  | 72 h | EC50 | > 24 µM |
| CS(=O)(=O)c1ccc([C@@H](O)[C@@H](CF)NC(=O)C(Cl)Cl)cc1 | Salmonella enterica | microbial growth | ENTERITIDIS | 20 h, pH 7.2 | MIC | 8 µg/mL (≈ 22.3 µM) |
| CCCCNc1ccnc(Nc2cccc(-c3cccnc3)c2)n1 | BJ | cell growth or viability, ATP luminescence |  | 72 h | EC50 | > 17 µM |
| O=C(N[C@H](CO)[C@H](O)c1ccc([N+](=O)[O-])cc1)C(Cl)Cl | Salmonella enterica | microbial growth |  | 20 h, pH 7 | MIC | 2 µg/mL (≈ 6.19 µM) |
| O=C(Nc1cncc(-c2nc3ccccc3o2)c1)c1ccc(N2CCNCC2)c([N+](=O)[O-])c1 | BJ | cell growth or viability, ATP luminescence |  |  | EC50 | > 20 µM |
| CO/N=C(\C(=O)N[C@@H]1C(=O)N2C(C(=O)O)=C(CSc3nc(=O)c(=O)[nH]n3C)CS[C@H]12)c1csc(N)n1 | Salmonella enterica | microbial growth | F98, TYPHIMURIUM | 20 h, pH 7 | MIC | 0.125 µg/mL (≈ 0.225 µM) |
| O=c1cc(-c2ccc(O)cc2)oc2cc(O)cc(O)c12 | Helicobacter pylori | microbial growth, broth dilution |  | 31.25 µg/mL | inhibition | 100% |
